Results as given in article PMC9293711 (Acta Pharmaceutica Sinica. B, 2022).
Where two headings read alike, the source gives them in different places.

Tests used:
MCF-7/ADR cells = assay type: cell-based, human; details: after 24 h pre-incubation with non-toxic concentration of the compound
How it was run: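 Adr-resistant MCF-7/ADR cells were kept in RPMI 1640 with 10% FBS and 1000 ng/mL Adr. Cells were seeded at 5 × 10^3/well and pre-treated 24 h with the test compound at its highest non-toxic level (95% viability by 24 h CCK8 over 1.25–80 μmol/L). Adr (0–100 μmol/L) was then added for 24 h.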

P-gp [1] = molecular target: T1, P-gp (Homo sapiens, UniProt P08183); test: biochemical; details: Table 2, steady-state affinity model (1:1), reference FC SMALPs-MCF-7
T1 sequence (P08183 whole entry): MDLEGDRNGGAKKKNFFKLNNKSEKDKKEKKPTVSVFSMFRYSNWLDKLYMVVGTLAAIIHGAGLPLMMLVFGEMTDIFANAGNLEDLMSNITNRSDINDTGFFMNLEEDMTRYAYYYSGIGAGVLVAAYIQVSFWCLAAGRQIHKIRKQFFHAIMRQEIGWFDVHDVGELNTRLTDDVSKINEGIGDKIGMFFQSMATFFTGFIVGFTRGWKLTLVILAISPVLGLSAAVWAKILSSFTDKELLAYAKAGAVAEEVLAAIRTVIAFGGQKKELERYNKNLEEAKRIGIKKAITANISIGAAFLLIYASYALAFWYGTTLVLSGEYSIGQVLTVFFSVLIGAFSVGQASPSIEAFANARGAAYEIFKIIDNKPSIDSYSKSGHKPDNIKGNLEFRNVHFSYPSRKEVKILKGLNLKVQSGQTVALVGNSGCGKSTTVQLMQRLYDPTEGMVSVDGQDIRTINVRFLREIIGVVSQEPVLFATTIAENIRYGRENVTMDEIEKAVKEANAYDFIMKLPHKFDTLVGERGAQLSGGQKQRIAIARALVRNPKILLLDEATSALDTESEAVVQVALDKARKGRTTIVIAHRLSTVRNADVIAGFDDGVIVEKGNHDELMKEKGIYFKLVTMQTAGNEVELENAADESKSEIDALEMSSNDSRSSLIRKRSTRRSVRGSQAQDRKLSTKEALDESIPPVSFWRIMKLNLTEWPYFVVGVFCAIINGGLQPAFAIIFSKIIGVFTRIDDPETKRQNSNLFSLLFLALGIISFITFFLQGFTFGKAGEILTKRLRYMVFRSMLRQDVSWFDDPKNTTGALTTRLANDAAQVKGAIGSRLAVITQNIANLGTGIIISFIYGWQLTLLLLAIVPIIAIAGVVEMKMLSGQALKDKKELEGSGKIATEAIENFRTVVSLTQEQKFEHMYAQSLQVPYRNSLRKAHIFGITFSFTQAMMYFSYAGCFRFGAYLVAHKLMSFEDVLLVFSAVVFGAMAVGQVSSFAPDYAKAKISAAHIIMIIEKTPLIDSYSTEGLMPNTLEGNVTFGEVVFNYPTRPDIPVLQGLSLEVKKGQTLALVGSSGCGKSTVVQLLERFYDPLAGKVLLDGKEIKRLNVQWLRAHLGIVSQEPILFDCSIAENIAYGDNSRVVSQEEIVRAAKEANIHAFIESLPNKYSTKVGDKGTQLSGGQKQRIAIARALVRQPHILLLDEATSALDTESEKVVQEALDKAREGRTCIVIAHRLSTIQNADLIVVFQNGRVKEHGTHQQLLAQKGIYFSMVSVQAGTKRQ

P-gp [2] = molecular target: T1, P-gp; details: for Rmax: analyte binding capacity from steady-state fit; for Kd: Table 2, steady-state affinity model (1:1), reference FC SMALPs-MCF-7
P-gp [3] = molecular target: T1, P-gp; details: SPR screening of 50 natural products, remarkable response values
P-gp [4] = molecular target: T1, P-gp; test: Rh123 bidirectional transport experiment in MDCK-MDR1 cell monolayer; assay type: cell-based; details: MDCK-MDR1 cells, pre-incubation with the compound
How it was run: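 MDCK cells transfected with MDR1 were grown in DMEM with 10% FBS, streptomycin and penicillin, then used as monolayers on Transwell plates. Rh123 served as the P-gp substrate. Apparent permeability was measured in both directions, apical→basolateral and basolateral→apical, with efflux rate (ER) derived from these, for treated versus control monolayers (mean ± SD, n = 3).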

| Structure (SMILES) | Kd (P-gp [1]) [µM] | Rmax (P-gp [2]) [RU] | Screening outcome: target compound binding to P-gp (P-gp [3]) | Kd (P-gp [2]) [µM] | Effect on ER of Rh123 / P-gp function (in words) (P-gp [4]) | Sensitivity of MCF-7/ADR cells to Adr (MCF-7/ADR cells) |
| --- | --- | --- | --- | --- | --- | --- |
| COc1ccc2cc1Oc1ccc(cc1)C[C@H]1c3cc(c(OC)cc3CCN1C)Oc1c(O)c(OC)cc3c1[C@H](C2)N(C)CC3 [Fangchinoline] | 116 | 24.92 | could bind to P-gp |  |  | significantly increased |
| C/C=C(/C)C(=O)O[C@H]1[C@@H](OC(C)=O)c2c(ccc3ccc(=O)oc23)OC1(C)C [Praeruptorin A] |  | 2.618 | could bind to P-gp | 7.17 |  |  |
| C/C=C(/C)C(=O)O[C@H]1c2c(ccc3ccc(=O)oc23)OC(C)(C)[C@H]1OC(=O)/C(C)=C\C [Praeruptorin B] |  | 3.498 | could bind to P-gp | 0.542 | significantly reduce the ER of Rh123 | significantly increased |
| COc1ccc2cc1Oc1ccc(cc1)C[C@H]1c3cc(c(OC)cc3CCN1C)Oc1c(OC)c(OC)cc3c1[C@H](C2)N(C)CC3 [Tetrandrine] | 221 | 11.24 | could bind to P-gp |  |  | significantly increased |
| C/C=C/C[C@@H](C)C(=O)[C@H]1C(=O)N[C@@H](C(C)C)C(=O)N(C)CC(=O)N(C)[C@@H](CC(C)C)C(=O)N[C@@H](C(C)C)C(=O)N(C)[C@@H](CC(C)C)C(=O)N[C@@H](C)C(=O)N[C@H](C)C(=O)N(C)[C@@H](CC(C)C)C(=O)N(C)[C@@H](CC(C)C)C(=O)N(C)[C@@H](C(C)C)C(=O)N1C [Valspodar, valspodar, reference compound] |  |  |  |  |  | significantly increased |

Further lines, with some results ahead:

| Kd (P-gp [1]) [µM] | Rmax (P-gp [2]) [RU] | Screening outcome: target compound binding to P-gp (P-gp [3]) | Kd (P-gp [2]) [µM] | Effect on ER of Rh123 / P-gp function (in words) (P-gp [4]) | Structure (SMILES) | Sensitivity of MCF-7/ADR cells to Adr (MCF-7/ADR cells) |
| --- | --- | --- | --- | --- | --- | --- |
| 152 | 270.2 |  |  |  | COc1cc(/C=C/C(=O)CC(=O)/C=C/c2ccc(O)c(OC)c2)ccc1O [Curcumin] | could not improve the sensitivity |
|  | 13.86 | could bind to P-gp | 2.55 |  | COc1ccc(-c2oc3c(CC=C(C)C)c(O)cc(O)c3c(=O)c2O)cc1 [Icaritin] |  |
| 255 | 114 |  |  |  | O=C(/C=C/c1ccc(O)cc1)c1ccc(O)cc1O [Isoliquiritigenin] | could not improve the sensitivity |
| 51.7 | 47.21 | could bind to P-gp |  |  | O=c1cc(-c2ccc(O)c(O)c2)oc2cc(O)cc(O)c12 [Luteolin] |  |
|  | 89.01 | could bind to P-gp | 127 | significantly reduce the ER of Rh123 | COc1cccc(O)c1-c1cc(=O)c2c(O)c(OC)c(OC)c(OC)c2o1 [Neobaicalein] | significantly increased |
